Test [1] has as its system Pseudomonas aeruginosa. The test can be described thus: Antimicrobial activity against SHV-12 ESBL producing Pseudomonas aeruginosa isolate 2205 isolated from burn patient by broth microdilution method in presence of beta-lactamase inhibitor clavulanic acid. The class given is functional. For orientation: Dilution methods test growth across graded concentrations, often in twofold steps.

Test [2] concerns Pseudomonas aeruginosa. Briefly: Antimicrobial activity against SHV-12 ESBL producing Pseudomonas aeruginosa isolate 2202 isolated from burn patient by broth microdilution method. The class given is functional. In a few lines:
(§1)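 MICs were determined by broth microdilution following the CLSI proposal. For clavulanic acid combinations, clavulanate was held at a fixed concentration. The seven isolates came from a single burn patient over the clinical course. P072204 was taken from sputum; all others were taken from burn sites. Isolates were typed by PCR for blaSHV and IS26.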

Test [3] has as its system Pseudomonas aeruginosa. Briefly: Antimicrobial activity against SHV-12 ESBL producing Pseudomonas aeruginosa isolate 2207 isolated from burn patient by broth microdilution method in presence of beta-lactamase inhibitor clavulanic acid. In kind it is functional.
Test [4] concerns Pseudomonas aeruginosa. The test can be described thus: Antimicrobial activity against SHV-12 ESBL producing Pseudomonas aeruginosa isolate 2204 isolated from burn patient by broth microdilution method. In kind it is functional. An outline of the steps: as §1
The subject of test [5] is Pseudomonas aeruginosa. The test can be described thus: Antimicrobial activity against SHV-12 ESBL producing Pseudomonas aeruginosa isolate 2201 isolated from burn patient by broth microdilution method in presence of beta-lactamase inhibitor clavulanic acid. The class given is functional.
The test system of test [6] is Pseudomonas aeruginosa. Briefly: Antimicrobial activity against SHV-12 ESBL non-producing Pseudomonas aeruginosa isolate 2202 isolated from burn patient by broth microdilution method in presence of beta-lactamase inhibitor clavulanic acid.
Test [7] deals with Pseudomonas aeruginosa. The test can be described thus: Antimicrobial activity against SHV-12 ESBL producing Pseudomonas aeruginosa isolate 2206 isolated from burn patient by broth microdilution method in presence of beta-lactamase inhibitor clavulanic acid. In kind it is functional.
Test [8] deals with Pseudomonas aeruginosa. The test can be described thus: Antimicrobial activity against SHV-12 ESBL producing Pseudomonas aeruginosa isolate 2201 isolated from burn patient by broth microdilution method. The class given is functional. An outline of the steps: as §1
Test [9] deals with Pseudomonas aeruginosa. Briefly: Antimicrobial activity against SHV-12 ESBL producing Pseudomonas aeruginosa isolate 2203 isolated from burn patient by broth microdilution method. In kind it is functional. In a few lines: as §1
Test [10] deals with Pseudomonas aeruginosa. Briefly: Antimicrobial activity against SHV-12 ESBL producing Pseudomonas aeruginosa isolate 2207 isolated from burn patient by broth microdilution method. In kind it is functional. An outline of the steps: as §1
Test [11] relates to Pseudomonas aeruginosa. Briefly: Antimicrobial activity against SHV-12 ESBL producing Pseudomonas aeruginosa isolate 2205 isolated from burn patient by broth microdilution method. The class given is functional. In a few lines:
as §1

Test [12] relates to Pseudomonas aeruginosa. The test can be described thus: Antimicrobial activity against SHV-12 ESBL non-producing Pseudomonas aeruginosa isolate 2203 isolated from burn patient by broth microdilution method in presence of beta-lactamase inhibitor clavulanic acid.
In test [13] the test system is Pseudomonas aeruginosa. Briefly: Antimicrobial activity against SHV-12 ESBL non-producing Pseudomonas aeruginosa isolate 2204 isolated from burn patient by broth microdilution method in presence of beta-lactamase inhibitor clavulanic acid.
For test [14], the system named is Pseudomonas aeruginosa. The test can be described thus: Antimicrobial activity against SHV-12 ESBL producing Pseudomonas aeruginosa isolate 2206 isolated from burn patient by broth microdilution method. The class given is functional. In a few lines:
as §1

SMILES strings stand for the structures. Values after ≈ are worked out from the molar mass of the structure shown.

Take `CC1(C)S[C@@H]2[C@H](NC(=O)[C@H](C(=O)O)c3ccsc3)C(=O)N2[C@H]1C(=O)O` [TICARCILLIN]: the MIC was more than 512 µg/mL with Pseudomonas aeruginosa [1]; 32 µg/mL (≈ 83.2 µM) in the test with Pseudomonas aeruginosa [2]; more than 512 µg/mL in the test on Pseudomonas aeruginosa [3]; 64 µg/mL (≈ 166 µM) against Pseudomonas aeruginosa [4]; 16 µg/mL in the test on Pseudomonas aeruginosa [5]; 32 µg/mL with Pseudomonas aeruginosa [6]. Moreover, the MIC is more than 512 µg/mL with Pseudomonas aeruginosa [7]; 16 µg/mL (≈ 41.6 µM) in the test with Pseudomonas aeruginosa [8]; 32 µg/mL (≈ 83.2 µM) in the test on Pseudomonas aeruginosa [9]; more than 512 µg/mL in the test with Pseudomonas aeruginosa [10]; more than 512 µg/mL with Pseudomonas aeruginosa [11]; 32 µg/mL with Pseudomonas aeruginosa [12]. The values for the MIC with Pseudomonas aeruginosa [13] and against Pseudomonas aeruginosa [14] were 64 µg/mL and more than 512 µg/mL, respectively.

For `CCN1CCN(C(=O)N[C@@H](C(=O)N[C@@H]2C(=O)N3[C@@H]2SC(C)(C)[C@@H]3C(=O)O)c2ccccc2)C(=O)C1=O` [PIPERACILLIN], the MIC with Pseudomonas aeruginosa [1] is 128 µg/mL; in the test on Pseudomonas aeruginosa [2], 32 µg/mL (≈ 61.8 µM); in the test with Pseudomonas aeruginosa [3], 256 µg/mL; with Pseudomonas aeruginosa [4] it was 16 µg/mL (≈ 30.9 µM); in the test on Pseudomonas aeruginosa [5], 16 µg/mL; with Pseudomonas aeruginosa [6] it was 32 µg/mL. For the same molecule, the MIC was 256 µg/mL with Pseudomonas aeruginosa [7]; 16 µg/mL (≈ 30.9 µM) against Pseudomonas aeruginosa [8]; 16 µg/mL (≈ 30.9 µM) against Pseudomonas aeruginosa [9]; 512 µg/mL (≈ 989 µM) against Pseudomonas aeruginosa [10]; 256 µg/mL (≈ 495 µM) with Pseudomonas aeruginosa [11]; 16 µg/mL in the test with Pseudomonas aeruginosa [12]. Also, the MIC was 16 µg/mL with Pseudomonas aeruginosa [13] and 512 µg/mL (≈ 989 µM) in the test with Pseudomonas aeruginosa [14].

`NCC[C@H](O)C(=O)N[C@@H]1C[C@H](N)[C@@H](O[C@H]2O[C@H](CN)[C@@H](O)[C@H](O)[C@H]2O)[C@H](O)[C@H]1O[C@H]1O[C@H](CO)[C@@H](O)[C@H](N)[C@H]1O` [AMIKACIN]: the MIC is 4 µg/mL (≈ 6.83 µM) against Pseudomonas aeruginosa [2]; 4 µg/mL (≈ 6.83 µM) against Pseudomonas aeruginosa [4]; 4 µg/mL (≈ 6.83 µM) in the test on Pseudomonas aeruginosa [8]; 4 µg/mL (≈ 6.83 µM) with Pseudomonas aeruginosa [9]; 128 µg/mL (≈ 219 µM) against Pseudomonas aeruginosa [10]; 128 µg/mL (≈ 219 µM) in the test with Pseudomonas aeruginosa [11]. Besides, it took 128 µg/mL (≈ 219 µM) to inhibit growth against Pseudomonas aeruginosa [14] (MIC).

`C[C@H]1[C@H](NC(=O)/C(=N\OC(C)(C)C(=O)O)c2csc(N)n2)C(=O)N1S(=O)(=O)O` [AZTREONAM]: the MIC in the test with Pseudomonas aeruginosa [10], with Pseudomonas aeruginosa [11] and in the test with Pseudomonas aeruginosa [14] was 512 µg/mL (≈ 1180 µM) each time.

`CO/N=C(\C(=O)N[C@@H]1C(=O)N2C(C(=O)O)=C(COC(C)=O)CS[C@H]12)c1csc(N)n1` [CEFOTAXIME]: the MIC amounted to 64 µg/mL in the test on Pseudomonas aeruginosa [1]; 256 µg/mL (≈ 562 µM) in the test on Pseudomonas aeruginosa [2]; 64 µg/mL in the test with Pseudomonas aeruginosa [3]; 64 µg/mL (≈ 141 µM) in the test with Pseudomonas aeruginosa [4]; 16 µg/mL in the test on Pseudomonas aeruginosa [5]; 256 µg/mL in the test on Pseudomonas aeruginosa [6]. Moreover, the MIC in the test with Pseudomonas aeruginosa [7] is 64 µg/mL; with Pseudomonas aeruginosa [8] it was 16 µg/mL (≈ 35.1 µM); in the test on Pseudomonas aeruginosa [9], 128 µg/mL (≈ 281 µM); in the test on Pseudomonas aeruginosa [10], 512 µg/mL (≈ 1120 µM); against Pseudomonas aeruginosa [11], 512 µg/mL (≈ 1120 µM); in the test on Pseudomonas aeruginosa [12], 128 µg/mL. Also, the MIC in the test with Pseudomonas aeruginosa [13] is 64 µg/mL; against Pseudomonas aeruginosa [14] it was 512 µg/mL (≈ 1120 µM).

In the case of `CO/N=C(\C(=O)N[C@@H]1C(=O)N2C(C(=O)[O-])=C(C[N+]3(C)CCCC3)CS[C@H]12)c1csc(N)n1`, the MIC against Pseudomonas aeruginosa [10] was 512 µg/mL (≈ 1070 µM); with Pseudomonas aeruginosa [11] it was 256 µg/mL (≈ 533 µM); in the test on Pseudomonas aeruginosa [14] it was 512 µg/mL (≈ 1070 µM).

Turning to `CC(C)(O/N=C(\C(=O)N[C@@H]1C(=O)N2C(C(=O)[O-])=C(C[n+]3ccccc3)CS[C@H]12)c1csc(N)n1)C(=O)O` [CEFTAZIDIME], the MIC in the test on Pseudomonas aeruginosa [1] came to 16 µg/mL; in the test on Pseudomonas aeruginosa [2] it was 16 µg/mL (≈ 29.3 µM); in the test with Pseudomonas aeruginosa [3] it was 16 µg/mL; with Pseudomonas aeruginosa [4], 4 µg/mL (≈ 7.32 µM); in the test with Pseudomonas aeruginosa [5], 2 µg/mL; in the test on Pseudomonas aeruginosa [6], 16 µg/mL. Also, the MIC in the test on Pseudomonas aeruginosa [7] is 16 µg/mL; with Pseudomonas aeruginosa [8], 2 µg/mL (≈ 3.66 µM); against Pseudomonas aeruginosa [9], 8 µg/mL (≈ 14.6 µM); in the test with Pseudomonas aeruginosa [10], 512 µg/mL (≈ 937 µM); in the test on Pseudomonas aeruginosa [11], 512 µg/mL (≈ 937 µM); with Pseudomonas aeruginosa [12], 8 µg/mL. Further, the MIC turned out to be 4 µg/mL in the test with Pseudomonas aeruginosa [13] and 512 µg/mL (≈ 937 µM) against Pseudomonas aeruginosa [14].

By MIC is commonly meant the lowest concentration that inhibits growth of the organism.

For the origin of these results see ChEMBL document CHEMBL1649317, “Acquisition of a transposon encoding extended-spectrum beta-lactamase SHV-12 by Pseudomonas aeruginosa isolates during the clinical course of a burn patient” (2010).
